Results published in ChEMBL document CHEMBL4842351, “Synthesis and evaluation of novel and potent protease activated receptor 4 (PAR4) antagonists based on a quinazolin-4(3H)-one scaffold” (Eur J Med Chem, 2021).
Activity calls are given as the source filed them. The rule behind the calls is not given here.

Legend:
[1] = Metabolic stability in mouse liver microsomes assessed as intrinsic clearance incubated for 60 mins by LC-MS/MS analysis; format: ADME, Microsome; settings: 1 h
How it was run: (§1)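 Human, rat or mouse liver microsomes in potassium phosphate buffer at pH ~7.4, warmed to 37 °C with compound (DMSO stock diluted in acetonitrile). Reaction started with NADPH; no-NADPH negative controls. Aliquots taken at 0 and 60 min, quenched in ice-cold acetonitrile with internal standard, and parent measured by LC/MS/MS. t1/2 = 0.693/k from ln concentration vs time; CLint derived from t1/2. Triplicate; mean ± SD.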

[2] = target: T1, Proteinase-activated receptor 1 (Homo sapiens, UniProt P25116); experiment: Antagonist activity at human PAR1 expressed in Ga15-HEK293 cells assessed as reduction in PAR1 AP SFFLRR-NH2-induced cytosolic calcium incubated for 24 hrs by FLIPR - calcium mobilization assay; format: functional, cell-based
T1 sequence (P25116 whole entry): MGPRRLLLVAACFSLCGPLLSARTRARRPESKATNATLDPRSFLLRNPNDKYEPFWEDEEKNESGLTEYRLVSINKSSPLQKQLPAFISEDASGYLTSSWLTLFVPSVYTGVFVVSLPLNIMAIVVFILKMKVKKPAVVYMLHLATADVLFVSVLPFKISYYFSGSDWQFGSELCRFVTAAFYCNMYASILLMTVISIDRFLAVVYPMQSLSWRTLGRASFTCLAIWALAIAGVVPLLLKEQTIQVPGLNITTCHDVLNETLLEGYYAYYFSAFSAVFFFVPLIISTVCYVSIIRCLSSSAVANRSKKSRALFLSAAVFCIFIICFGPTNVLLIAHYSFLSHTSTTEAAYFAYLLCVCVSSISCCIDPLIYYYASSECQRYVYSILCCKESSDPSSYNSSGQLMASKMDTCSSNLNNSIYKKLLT
How it was run: (§2)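 HEK293/Gα15 cells stably expressing human PAR1, PAR2 or PAR4, seeded at 45,000 cells/well and grown for 24 h at 37 °C, 5% CO₂. Cells loaded with calcium dye for 60 min at 37 °C in the dark. Compounds diluted from DMSO in HBSS and preincubated in the dark at room temperature. Agonists: SFFLRR (PAR1), 2-furoyl-LIGRLO-NH₂ (PAR2), AYPGKF-NH₂ (PAR4). Fluorescence read on FLIPR; 10-point half-log curves; mean of ≥2 determinations.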

[3] = Cytotoxicity against HEK293T cells assessed as cell viability at 20 uM incubated for 48 hrs by CCK-8 assay; format: cell-based, HEK-293T; settings: human, read-out: Activity
How it was run: (§3)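 HEK293 cells in exponential growth, 4000/well, left to adhere overnight, then exposed to three compound concentrations for 48 h. Equal-volume DMSO served as control. CCK-8 added for 2 h at 37 °C in the dark, absorbance read at 450 nm. Viability = OD sample/OD control × 100; mean ± SD, n=3.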

Platelet [4] = experiment: Antiplatelet activity against ADP-induced human platelet aggregation in platelet in platelet rich plasma assessed as inhibition of platelet aggregation at 10 uM by photo-turbidimetry method; format: functional, cell-based
How it was run: (§4)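 Human PRP prepared as for the aggregation assay and adjusted to 3×10⁸/mL. Compound preincubated for 5 min at 37 °C, then aggregation triggered by AYPGKF, SFLLRN, collagen, ADP or U46619. Maximum percent inhibition taken from 5 min light-transmittance traces. Mean ± SD, n=3.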

[5] = Metabolic stability in human liver microsomes assessed as intrinsic clearance incubated for 60 mins by LC-MS/MS analysis; format: ADME, Microsome; settings: 1 h
[6] = Cytotoxicity against HEK293T cells assessed as cell viability at 10 uM incubated for 48 hrs by CCK-8 assay; format: cell-based, HEK-293T; settings: human, read-out: Activity; how it was run: as §3
Platelet [7] = experiment: Antiplatelet activity against U46619-induced human platelet aggregation in platelet in platelet rich plasma assessed as inhibition of platelet aggregation at 10 uM by photo-turbidimetry method; format: functional, cell-based; how it was run: as §4
[8] = Cytotoxicity against HEK293T cells assessed as cell viability at 1 uM incubated for 48 hrs by CCK-8 assay; format: cell-based, HEK-293T; settings: human, read-out: Activity; how it was run: as §3
[9] = Metabolic stability in human liver microsomes assessed as half life incubated for 60 mins by LC-MS/MS analysis; format: ADME, Microsome
Platelet [10] = experiment: Antiplatelet activity against collagen-induced human platelet aggregation in platelet in platelet rich plasma assessed as inhibition of platelet aggregation at 10 uM by photo-turbidimetry method; format: functional, cell-based; how it was run: as §4
[11] = Metabolic stability in rat liver microsomes assessed as intrinsic clearance incubated for 60 mins by LC-MS/MS analysis; format: ADME, Microsome; settings: 1 h; how it was run: as §1
Platelet [12] = experiment: Antiplatelet activity against SFLLRN-NH2-induced human platelet in platelet rich plasma assessed as inhibition of platelet aggregation at 10 uM by photo-turbidimetry method; format: functional, cell-based; how it was run: as §4
[13] = Metabolic stability in rat liver microsomes assessed as half life incubated for 60 mins by LC-MS/MS analysis; format: ADME, Microsome; how it was run: as §1
[14] = Metabolic stability in mouse liver microsomes assessed as half life incubated for 60 mins by LC-MS/MS analysis; format: ADME, Microsome; how it was run: as §1
[15] = target: T2, Proteinase-activated receptor 4 (Homo sapiens, UniProt Q96RI0); experiment: Antagonist activity at human PAR4 expressed in Ga15-HEK293 cells assessed as reduction in PAR4 AP AYPGKF-NH2-induced cytosolic calcium incubated for 24 hrs by FLIPR - calcium mobilization assay; format: functional, cell-based; how it was run: as §2
T2 sequence (Q96RI0 whole entry): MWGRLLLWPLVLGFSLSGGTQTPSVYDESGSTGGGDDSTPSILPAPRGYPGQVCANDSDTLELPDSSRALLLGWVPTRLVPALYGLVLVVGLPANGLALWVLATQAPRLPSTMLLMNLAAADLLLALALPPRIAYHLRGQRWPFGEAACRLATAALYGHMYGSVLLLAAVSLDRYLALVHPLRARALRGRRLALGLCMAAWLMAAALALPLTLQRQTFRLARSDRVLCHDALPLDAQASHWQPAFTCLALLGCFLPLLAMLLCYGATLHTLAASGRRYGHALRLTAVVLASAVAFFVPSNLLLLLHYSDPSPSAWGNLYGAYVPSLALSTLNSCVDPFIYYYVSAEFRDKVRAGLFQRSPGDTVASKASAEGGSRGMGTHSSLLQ

Platelet [16] = experiment: Antiplatelet activity against AYPGKF-NH2-induced human platelet in platelet rich plasma assessed as inhibition of platelet aggregation at 10 uM by photo-turbidimetry method; format: functional, cell-based; how it was run: as §4
[17] = target: T3, Proteinase-activated receptor 2 (Homo sapiens, UniProt P55085); experiment: Antagonist activity at human PAR2 expressed in Ga15-HEK293 cells assessed as reduction in PAR2 AP 2-furoyl-LIGRLO-NH2-induced cytosolic calcium incubated for 24 hrs by FLIPR - calcium mobilization assay; format: functional, cell-based; how it was run: as §2
T3 sequence (P55085 whole entry): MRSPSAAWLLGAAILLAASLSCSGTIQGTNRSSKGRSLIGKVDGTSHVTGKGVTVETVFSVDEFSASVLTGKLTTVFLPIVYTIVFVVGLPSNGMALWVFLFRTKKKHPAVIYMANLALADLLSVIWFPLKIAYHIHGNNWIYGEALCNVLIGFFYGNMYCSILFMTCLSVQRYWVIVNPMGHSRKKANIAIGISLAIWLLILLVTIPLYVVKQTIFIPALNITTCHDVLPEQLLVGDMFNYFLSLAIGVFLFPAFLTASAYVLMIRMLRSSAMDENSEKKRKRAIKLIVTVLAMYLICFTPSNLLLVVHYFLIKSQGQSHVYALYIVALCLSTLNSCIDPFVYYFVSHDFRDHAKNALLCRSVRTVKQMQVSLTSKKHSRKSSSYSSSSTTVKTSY

COc1cc(Cl)c2nc(-c3cc(C)cc4c(=O)n(C)cnc34)sc2c1
CLH [1]: 19.3 mL/min/g | IC50 [2]: > 3160 nM | viability at 48 h, 20 µM [3]: 59.3% | Activity (Platelet [4]): inactive | CLH [5]: 36.6 mL/min/g | viability at 48 h, 10 µM [6]: 73.7% | Activity (Platelet [7]): inactive | viability at 48 h, 1 µM [8]: 91.3% | half-life [9]: 42.6 min | Activity (Platelet [10]): inactive | CLH [11]: 78.1 mL/min/g | Activity (Platelet [12]): inactive | half-life [13]: 31.9 min | half-life [14]: 282 min | IC50 [15]: 0.53 nM | Activity (Platelet [16]): Active | IC50 [17]: > 1000 nM
